The source made the active and inactive calls. The rule behind the calls is not given here.
Experiments:
[1] = Drug metabolism in human liver microsomes at 1 uM after 30 mins by LC-MS/MS analysis; format: ADME, Microsome; details: read-out: Drug metabolism
Summary of the method: (§1)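 Liver microsomes (1 mg/mL protein) in sodium phosphate buffer pH 7.4 with 5 mM NADPH, preincubated 10 min at 37°C. Test compound taken from a 200 µM acetonitrile:DMSO (96:4) stock. Samples analysed by LC/MS/MS as analyte/internal standard peak-area ratio. Percent metabolized at 30 min relative to 0 min; NADPH-free controls run in parallel.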

[2] = Cytotoxicity against African green monkey Vero cells after 72 hrs by MTT assay; format: cell-based; details: chlorocebus sabaeus
Summary of the method: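 Exponentially growing Vero cells (1 x 10^5/well) exposed 72 h at 37°C, 5% CO2, to 7-point threefold dilutions from 400 µM (DMSO stocks diluted in medium), with DMSO vehicle controls. MTT added for 2 h, formazan dissolved in DMSO, absorbance read at 544 nm. CC50 is the concentration halving viability versus medium-only cells; mean of two independent experiments.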

[3] = Drug metabolism in mouse liver microsomes at 1 uM after 30 mins by LC-MS/MS analysis; format: ADME, Microsome; details: read-out: Drug metabolism; summary of the method: as §1
[4] = Drug metabolism in hamster liver microsomes at 1 uM after 30 mins by LC-MS/MS analysis; format: ADME, Microsome; details: cricetinae, read-out: Drug metabolism; summary of the method: as §1
[5] = Selectivity index, ratio of CC50 for African green monkey Vero cells to IC50 for Leishmania donovani MHOM/IN/80/Dd8 amastigotes; format: functional
Summary of the method: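 Selectivity index is Vero CC50 divided by IC50 against intracellular L. donovani amastigotes in J774A.1 cells, each measured over 72 h.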

Leishmania donovani [6] = assay: Antileishmanial activity against Leishmania donovani MHOM/IN/80/Dd8 amastigotes infected in mouse J774A1 cells assessed as parasite growth inhibition after 72 hrs by luciferase reporter gene assay; format: functional, organism-based; details: MHOM/IN/80/Dd8, J774.A1, 72 h
Summary of the method: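 J774A.1 macrophages (4 x 10^3/well) in RPMI-1640 with 10% FCS for 24 h, then infected with stationary-phase luciferase-expressing promastigotes (4 x 10^4/well). Non-internalized parasites washed off after 24 h. Compounds given as 7-point serial dilution from 100 µM for 72 h at 37°C. Steady-Glo luminescence read; IC50 from four-parameter Hill fit, mean of two independent experiments.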

Leishmania donovani [7] = assay: Antileishmanial activity against Leishmania donovani MHOM/IN/80/Dd8 amastigotes infected in golden hamster assessed as parasite growth inhibition at 30 mg/kg, po qd for 5 days measured on day 7 by Giemsa staining assay; format: functional; details: read-out: GI
Summary of the method: (§2)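 Inbred golden hamsters, 40-45 g, infected intracardially with 1 x 10^7 L. donovani amastigotes. Animals with +1 spleen biopsy grade (5-15 amastigotes/100 nuclei) were randomized, 5-6 per group. Dosing in distilled water/PBS began 48 h after biopsy and ran 5 consecutive days. Post-treatment spleen biopsy on day 7, Giemsa count; percent inhibition corrected for initial count and untreated-control increase.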

[8] = Solubility of the compound; format: physicochemical
Leishmania donovani [9] = assay: Antileishmanial activity against Leishmania donovani MHOM/IN/80/Dd8 amastigotes infected in golden hamster assessed as parasite growth inhibition at 50 mg/kg, ip qd for 5 days measured on day 7 by Giemsa staining assay; format: functional; summary of the method: as §2
Leishmania donovani [10] = assay: Antileishmanial activity against Leishmania donovani MHOM/IN/80/Dd8 amastigotes infected in golden hamster assessed as parasite growth inhibition at 50 mg/kg, po bid for 5 days measured on day 7 by Giemsa staining assay; format: functional; summary of the method: as §2

| SMILES | metabolised at 0.5 h, 1 µM [1] | CC50 at 72 h [2] | metabolised at 0.5 h, 1 µM [3] | metabolised at 0.5 h, 1 µM [4] | Ratio CC50/IC50 [5] | IC50 (Leishmania donovani [6]) | inhibition in vivo at 30 mg/kg (Leishmania donovani [7]) | solubility [8] | growth inhibition (GI) (Leishmania donovani [9]) | growth inhibition (GI) (Leishmania donovani [10]) |
| --- | --- | --- | --- | --- | --- | --- | --- | --- | --- | --- |
| CN1CCN(c2cc(/C=C/CO)nc3cc(F)c(Cl)cc23)CC1 | 27% | 44.6 µM | 27% | 89% | 7.58 | 5.88 µM | – | – | – | – |
| OC/C=C/c1ccc2cc(Cl)ccc2n1 | 87% | 28.9 µM | 100% | – | 33.59 | 0.86 µM | – | – | – | – |
| OC/C=C/c1cc(N2CCOCC2)c2cc(Cl)ccc2n1 | 43% | 46.9 µM | 56% | 88% | 10.65 | 4.4 µM | – | – | – | – |
| CCCCCCCCCCCCCCCCOP(=O)([O-])OCC[N+](C)(C)C [MILTEFOSINE] | – | 52.7 µM | – | – | 6.27 | – | 96.5% | – | – | – |
| CN(C)c1cc(/C=C/CO)nc2cc(F)c(Cl)cc12 | – | 41.6 µM | – | – | 1.8 | 23 µM | – | – | – | – |
| NC(=O)/C=C/c1ccc2ccccc2n1 | 44% | 76.3 µM | 97% | – | 3.74 | 20.4 µM | – | – | – | – |
| FC/C=C/c1ccc2ccccc2n1 | 100% | 38.6 µM | 100% | – | 5.77 | 6.68 µM | – | > 1000 µg/mL | – | – |
| COc1cc2nc(/C=C/CO)cc(N3CCOCC3)c2cc1Cl | 31% | 51.8 µM | 44% | 86% | 13.92 | 3.72 µM | – | – | – | – |
| OC/C=C/c1cc(Oc2ccc(F)cc2)c2cc(Cl)ccc2n1 | 27% | 35.4 µM | 33% | 94% | 18.07 | 1.96 µM | – | – | – | – |
| OC/C=C/c1ccc2ccccc2n1 | 96% | 31.9 µM | 100% | – | 3.17 | 10 µM | – | – | inactive | – |
| COc1ccc(-c2cc(/C=C/CO)nc3cc(F)c(Cl)cc23)cc1 | 14% | 26.8 µM | 30% | 23% | 22.26 | 1.2 µM | – | – | – | inactive |
| CCCc1ccc2ccccc2n1 | 98% | 126 µM | 100% | – | <1.25 | > 100 µM | – | – | – | – |
| OC/C=C/c1cc(-c2ccc(F)cc2)c2cc(Cl)c(F)cc2n1 | 25% | 24.6 µM | 51% | 53% | – | 1.43 µM | – | – | – | – |
| OC/C=C/c1cc(-c2cccc(F)c2)c2cc(Cl)c(F)cc2n1 | 25% | 21.6 µM | 40% | 59% | 12.08 | 1.79 µM | – | – | – | – |
